Measurements reported in ChEMBL document CHEMBL1177827, “Discovery of novel 1H-imidazol-2-yl-pyrimidine-4,6-diamines as potential antimalarials” (Bioorg Med Chem Lett, 2010).
Values after ≈ are worked out from the molar mass of the structure shown. Blank lines part the entries; values can stand above or below the compound they belong to.

What was measured:
Plasmodium falciparum [1] = assay: Antimalarial activity Plasmodium falciparum 3D7; format: functional, organism-based
Summary of the method: (§1)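 P. falciparum-infected human red blood cell proliferation assay, with SYBR Green staining as the read-out of parasite growth. EC50 is the mean of two experiments. Each plate carries mefloquine, sulfadoxine and artemisinin as internal standards.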

Plasmodium falciparum [2] = assay: Antimalarial activity Plasmodium falciparum 3BAG; format: functional, organism-based; summary of the method: as §1
Plasmodium falciparum [3] = assay: Antimalarial activity Plasmodium falciparum CAMP R; format: functional, organism-based; conditions: CampR; summary of the method: as §1
Plasmodium falciparum [4] = assay: Antimalarial activity Plasmodium falciparum C188; format: functional, organism-based; summary of the method: as §1
Plasmodium falciparum [5] = assay: Antimalarial activity Plasmodium falciparum D10; format: functional, organism-based; summary of the method: as §1
Plasmodium falciparum [6] = assay: Antimalarial activity Plasmodium falciparum D6; format: functional, organism-based; summary of the method: as §1
Plasmodium falciparum [7] = assay: Antimalarial activity Plasmodium falciparum Dd2; format: functional, organism-based; summary of the method: as §1
Plasmodium falciparum [8] = assay: Antimalarial activity Plasmodium falciparum FcB1; format: functional, organism-based; conditions: FcB1/Columbia; summary of the method: as §1
Plasmodium falciparum [9] = assay: Antimalarial activity Plasmodium falciparum FCR3; format: functional, organism-based; conditions: FCR-3/Gambia; summary of the method: as §1
Plasmodium falciparum [10] = assay: Antimalarial activity Plasmodium falciparum 7G8; format: functional, organism-based; summary of the method: as §1
Plasmodium falciparum [11] = assay: Antimalarial activity Plasmodium falciparum HB3; format: functional, organism-based; summary of the method: as §1
Plasmodium falciparum [12] = assay: Antimalarial activity Plasmodium falciparum K1; format: functional, organism-based; summary of the method: as §1
Plasmodium falciparum [13] = assay: Antimalarial activity Plasmodium falciparum NF54; format: functional, organism-based; summary of the method: as §1
Plasmodium falciparum [14] = assay: Antimalarial activity Plasmodium falciparum TM91C235; format: functional, organism-based; summary of the method: as §1
Plasmodium falciparum [15] = assay: Antimalarial activity Plasmodium falciparum W2; format: functional, organism-based; summary of the method: as §1
[16] = Metabolic stability in rat microsomes assessed as extraction ratio; format: ADME, Microsome
[17] = Metabolic stability in mouse microsomes assessed as extraction ratio; format: ADME, Microsome
[18] = Metabolic stability in human microsomes assessed as extraction ratio; format: ADME, Microsome
[19] = Thermodynamic solubility at pH 6.8; format: physicochemical; conditions: buffer
Summary of the method: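 Thermodynamic solubility measured at pH 6.8, reported in […].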

[20] = AUC (0 to infinity) in mouse; format: ADME, organism-based; design: time infinity; conditions: plasma
[21] = Cmax in mouse; format: ADME, organism-based; conditions: in vivo
[22] = Half life in mouse; format: ADME, organism-based; conditions: in vivo
[23] = Oral bioavailability in mouse; format: ADME, organism-based; conditions: in vivo

EC50 (Plasmodium falciparum [1]): 4680 nM
Compound: Cc1c(Nc2ccc(OC(F)(F)F)cc2)ncnc1Nc1nccn1-c1cccc(C(F)(F)F)c1

EC50 (Plasmodium falciparum [1]): 116 nM
Compound: FC(F)(F)Oc1ccc(Nc2cc(Nc3nccn3-c3cccc(C(F)(F)F)c3)nc(Oc3ccccc3)n2)cc1

EC50 (Plasmodium falciparum [1]): 3830 nM
Compound: CN(c1cc(Nc2ccc(OC(F)(F)F)cc2)ncn1)c1nccn1-c1cccc(C(F)(F)F)c1

EC50 (Plasmodium falciparum [1]): 34 nM | EC50 (Plasmodium falciparum [2]): 60 nM | EC50 (Plasmodium falciparum [3]): 50 nM | EC50 (Plasmodium falciparum [4]): 140 nM | EC50 (Plasmodium falciparum [5]): 15 nM | EC50 (Plasmodium falciparum [6]): 50 nM | EC50 (Plasmodium falciparum [7]): 71 nM | EC50 (Plasmodium falciparum [8]): 50 nM | EC50 (Plasmodium falciparum [9]): 139 nM | EC50 (Plasmodium falciparum [10]): 95 nM | EC50 (Plasmodium falciparum [11]): 46 nM | EC50 (Plasmodium falciparum [12]): 88 nM | EC50 (Plasmodium falciparum [13]): 33 nM | EC50 (Plasmodium falciparum [14]): 58 nM | EC50 (Plasmodium falciparum [15]): 120 nM | hepatic extraction ratio [16]: 0.264 | hepatic extraction ratio [17]: < 0.17 | hepatic extraction ratio [18]: < 0.28 | solubility thermodynamic [19]: 40 µg/mL (≈ 69.1 µM) | AUC(0-inf) [20]: 14.2 µM·h | Cmax [21]: 946 nM | half-life [22]: 12 h | bioavailability [23]: 30%
Compound: CN1CCN(c2nc(Nc3ccc(OC(F)(F)F)cc3)cc(Nc3nccn3-c3cccc(C(F)(F)F)c3)n2)CC1

EC50 (Plasmodium falciparum [1]): 53 nM
Compound: FC(F)(F)Oc1ccc(Nc2cc(Nc3nccn3-c3cccc(C(F)(F)F)c3)nc(NCCN3CCOCC3)n2)cc1

EC50 (Plasmodium falciparum [1]): 60 nM
Compound: CC(C)Oc1nc(Nc2ccc(OC(F)(F)F)cc2)cc(Nc2nccn2-c2cccc(C(F)(F)F)c2)n1

EC50 (Plasmodium falciparum [1]): 353 nM
Compound: FC(F)(F)Oc1ccc(Nc2cc(Nc3nccn3-c3cccc(C(F)(F)F)c3)nc(C(F)(F)F)n2)cc1

EC50 (Plasmodium falciparum [1]): 223 nM
Compound: FC(F)(F)Oc1ccc(Nc2cc(Nc3nccn3-c3cc(Br)cc(C(F)(F)F)c3)ncn2)cc1

EC50 (Plasmodium falciparum [1]): 67 nM
Compound: Cc1nc(Nc2ccc(OC(F)(F)F)cc2)cc(Nc2nccn2-c2cccc(C(=O)NCCCN3CCOCC3)c2)n1

EC50 (Plasmodium falciparum [1]): 1330 nM
Compound: FC(F)(F)Oc1ccc(Nc2ncnc(Nc3nccn3-c3cccc(C(F)(F)F)c3)n2)cc1

EC50 (Plasmodium falciparum [1]): 175 nM
Compound: OCCN1CCN(c2cc(-n3ccnc3Nc3cc(Nc4ccc(OC(F)(F)F)cc4)ncn3)cc(C(F)(F)F)c2)CC1

EC50 (Plasmodium falciparum [1]): 87 nM
Compound: FC(F)(F)Oc1ccc(Nc2cc(Nc3nccn3-c3cc(NCCN4CCOCC4)cc(C(F)(F)F)c3)ncn2)cc1

EC50 (Plasmodium falciparum [1]): 91 nM
Compound: CN1CCN(CCNc2cc(-n3ccnc3Nc3cc(Nc4ccc(OC(F)(F)F)cc4)ncn3)cc(C(F)(F)F)c2)CC1

EC50 (Plasmodium falciparum [1]): 249 nM
Compound: O=C(NCCN1CCOCC1)c1cccc(-n2ccnc2Nc2cc(Nc3ccc(OC(F)(F)F)cc3)ncn2)c1

EC50 (Plasmodium falciparum [1]): 60 nM | hepatic extraction ratio [16]: 0.275 | hepatic extraction ratio [17]: < 0.17 | solubility thermodynamic [19]: 89 µg/mL (≈ 153 µM)
Compound: CCN1CCCC1CNC(=O)c1cccc(-n2ccnc2Nc2cc(Nc3ccc(OC(F)(F)F)cc3)nc(C)n2)c1 (stereo not given)

EC50 (Plasmodium falciparum [1]): 224 nM
Compound: Cc1nc(Nc2ccc(OC(F)(F)F)cc2)cc(Nc2nccn2-c2cccc(C(=O)NCCCN3CCCC3)c2)n1

EC50 (Plasmodium falciparum [1]): 239 nM
Compound: Cc1nc(Nc2ccc(OC(F)(F)F)cc2)cc(Nc2nccn2-c2cccc(C(=O)NCCCN3CCN(C)CC3)c2)n1

EC50 (Plasmodium falciparum [1]): 20 nM
Compound: OC(c1cc(C(F)(F)F)nc2c(C(F)(F)F)cccc12)C1CCCCN1 (stereo not given) [MEFLOQUINE]

EC50 (Plasmodium falciparum [1]): 30 nM
Compound: COc1ncnc(NS(=O)(=O)c2ccc(N)cc2)c1OC [SULFADOXINE]

The remaining lines, values behind:

Compound: FC(F)(F)Oc1ccc(Nc2cc(Nc3nccn3-c3cc(N4CCOCC4)cc(C(F)(F)F)c3)ncn2)cc1
EC50 (Plasmodium falciparum [1]): 532 nM

Compound: O=C(NCCc1c[nH]cn1)c1cccc(-n2ccnc2Nc2cc(Nc3ccc(OC(F)(F)F)cc3)ncn2)c1
EC50 (Plasmodium falciparum [1]): 1780 nM

Compound: Cc1nc(Nc2ccc(OC(F)(F)F)cc2)cc(Nc2nccn2-c2cccc(C(=O)NCCc3c[nH]cn3)c2)n1
EC50 (Plasmodium falciparum [1]): 822 nM

Compound: CS(=O)(=O)c1nc(Nc2ccc(OC(F)(F)F)cc2)cc(Nc2nccn2-c2cccc(C(F)(F)F)c2)n1
EC50 (Plasmodium falciparum [1]): 291 nM

Compound: COc1nc(Nc2ccc(OC(F)(F)F)cc2)cc(Nc2nccn2-c2cccc(C(F)(F)F)c2)n1
EC50 (Plasmodium falciparum [1]): 190 nM

Compound: FC(F)(F)Oc1ccc(Nc2cc(Nc3nccn3-c3cccc(C(F)(F)F)c3)nc(-c3ccccc3)n2)cc1
EC50 (Plasmodium falciparum [1]): 74 nM

Compound: CSc1nc(Nc2ccc(OC(F)(F)F)cc2)cc(Nc2nccn2-c2cccc(C(F)(F)F)c2)n1
EC50 (Plasmodium falciparum [1]): 107 nM

Compound: FC(F)(F)Oc1ccc(Nc2cc(Nc3nccn3-c3cccc(C(F)(F)F)c3)ncn2)cc1
EC50 (Plasmodium falciparum [1]): 436 nM

Compound: Oc1nc(Nc2ccc(OC(F)(F)F)cc2)cc(Nc2nccn2-c2cccc(C(F)(F)F)c2)n1
EC50 (Plasmodium falciparum [1]): 5440 nM

Compound: FC(F)(F)Oc1ccc(Nc2nccc(Nc3nccn3-c3cccc(C(F)(F)F)c3)n2)cc1
EC50 (Plasmodium falciparum [1]): 432 nM

Compound: FC(F)(F)Oc1ccc(Nc2cc(Nc3nccn3-c3cccc(C(F)(F)F)c3)nc(N3CCOCC3)n2)cc1
EC50 (Plasmodium falciparum [1]): 113 nM

Compound: Nc1nc(Nc2ccc(OC(F)(F)F)cc2)cc(Nc2nccn2-c2cccc(C(F)(F)F)c2)n1
EC50 (Plasmodium falciparum [1]): 49 nM

Compound: Cc1nc(Nc2ccc(OC(F)(F)F)cc2)cc(Nc2nccn2-c2cccc(C(F)(F)F)c2)n1
EC50 (Plasmodium falciparum [1]): 114 nM

Compound: CN1CCN(c2cc(-n3ccnc3Nc3cc(Nc4ccc(OC(F)(F)F)cc4)ncn3)cc(C(F)(F)F)c2)CC1
EC50 (Plasmodium falciparum [1]): 65 nM

Compound: FC(F)(F)Oc1ccc(Nc2cc(Nc3nccn3-c3cc(N4CCC(N5CCOCC5)CC4)cc(C(F)(F)F)c3)ncn2)cc1
EC50 (Plasmodium falciparum [1]): 88 nM

Compound: CN1CCN(C2CCN(c3cc(-n4ccnc4Nc4cc(Nc5ccc(OC(F)(F)F)cc5)ncn4)cc(C(F)(F)F)c3)CC2)CC1
EC50 (Plasmodium falciparum [1]): 90 nM | hepatic extraction ratio [18]: 0.316 | solubility thermodynamic [19]: 110 µg/mL (≈ 166 µM)

Compound: FC(F)(F)Oc1ccc(Nc2cc(Nc3nccn3-c3cc(N4CCC(N5CCCC5)CC4)cc(C(F)(F)F)c3)ncn2)cc1
EC50 (Plasmodium falciparum [1]): 92 nM

Compound: CCN(CC)CCNC(=O)c1cccc(-n2ccnc2Nc2cc(Nc3ccc(OC(F)(F)F)cc3)nc(C)n2)c1
EC50 (Plasmodium falciparum [1]): 46 nM | hepatic extraction ratio [16]: 0.367 | hepatic extraction ratio [17]: < 0.17 | hepatic extraction ratio [18]: < 0.31 | solubility thermodynamic [19]: 80 µg/mL (≈ 141 µM)

Compound: Cc1nc(Nc2ccc(OC(F)(F)F)cc2)cc(Nc2nccn2-c2cccc(C(=O)N3CCN(CCO)CC3)c2)n1
EC50 (Plasmodium falciparum [1]): 768 nM

Compound: Cc1nc(Nc2ccc(OC(F)(F)F)cc2)cc(Nc2nccn2-c2cccc(C(=O)NCCN3CCOCC3)c2)n1
EC50 (Plasmodium falciparum [1]): 69 nM | hepatic extraction ratio [16]: 0.243 | hepatic extraction ratio [17]: < 0.17 | hepatic extraction ratio [18]: < 0.42 | solubility thermodynamic [19]: 90 µg/mL (≈ 154 µM)

Compound: Cc1nc(Nc2ccc(OC(F)(F)F)cc2)cc(Nc2nccn2-c2cccc(C(=O)NCCN3CCCC3)c2)n1
EC50 (Plasmodium falciparum [1]): 168 nM

Compound: FC(F)(F)Oc1ccc(Nc2ccnc(Nc3nccn3-c3cccc(C(F)(F)F)c3)n2)cc1
EC50 (Plasmodium falciparum [1]): 268 nM

Compound: FC(F)(F)Oc1ccc(Nc2nc(Nc3nccn3-c3cccc(C(F)(F)F)c3)c3ccccc3n2)cc1
EC50 (Plasmodium falciparum [1]): 564 nM

Compound: FC(F)(F)Oc1ccc(Oc2cc(Nc3nccn3-c3cccc(C(F)(F)F)c3)ncn2)cc1
EC50 (Plasmodium falciparum [1]): 4240 nM

Compound: CNc1nc(Nc2ccc(OC(F)(F)F)cc2)cc(Nc2nccn2-c2cccc(C(F)(F)F)c2)n1
EC50 (Plasmodium falciparum [1]): 54 nM

Compound: C[C@@H]1CC[C@H]2[C@@H](C)C(=O)O[C@@H]3O[C@@]4(C)CC[C@@H]1[C@]32OO4 [ARTEMISININ]
EC50 (Plasmodium falciparum [1]): 10 nM
